{"source": "ChEMBL document CHEMBL4177625", "about": "“Ability of higenamine and related compounds to enhance glucose uptake in L6 cells” (Bioorg Med Chem, 2017)", "type_in_all_cases": "functional", "key": {"[1]": {"target": "Beta-2 adrenergic receptor (Rattus norvegicus) (UniProt P10608)", "sequence (P10608 whole entry, looked up)": "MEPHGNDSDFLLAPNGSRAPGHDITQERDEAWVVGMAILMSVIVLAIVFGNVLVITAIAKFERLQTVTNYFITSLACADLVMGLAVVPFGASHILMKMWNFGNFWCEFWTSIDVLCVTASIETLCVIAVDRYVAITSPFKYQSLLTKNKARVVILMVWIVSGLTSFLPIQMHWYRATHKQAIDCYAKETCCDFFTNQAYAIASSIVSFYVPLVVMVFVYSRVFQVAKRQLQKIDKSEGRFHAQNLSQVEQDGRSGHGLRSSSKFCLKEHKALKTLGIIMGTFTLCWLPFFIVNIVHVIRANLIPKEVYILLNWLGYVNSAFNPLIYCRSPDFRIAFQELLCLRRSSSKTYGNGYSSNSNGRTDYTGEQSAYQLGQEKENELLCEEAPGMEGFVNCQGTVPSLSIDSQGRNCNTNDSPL", "experiment": "Agonist activity at beta2 adrenergic receptor in rat L6 cell lysate assessed as increase in intracellular 2-deoxyglucose uptake at 0.5 to 100 uM preincubated for 4 hrs followed by 2-deoxyglucose measured after 20 mins by fluorescence-based enzymatic assay relative to control", "how_it_was_run": "(§1)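 L6 rat myoblasts (JCRB9081) were grown in DMEM with 10% FBS at 37°C under 10% CO2. At confluence they were differentiated in DMEM with 2% horse serum for 6–8 days. Cells were serum-starved, then exposed to sample in serum-free DMEM for 4 h, with 100 nM insulin as the positive control. They were rinsed in KRPH buffer pH 7.4 and given 1 mM 2-deoxyglucose for 20 min. After washing, cells were lysed in 0.05 M NaOH and lysate 2-deoxyglucose was quantified enzymatically by fluorescence.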"}, "[2]": {"target": "Beta-2 adrenergic receptor (Rattus norvegicus) (UniProt P10608)", "experiment": "Agonist activity at beta2 adrenergic receptor in rat L6 cell lysate assessed as increase in intracellular 2-deoxyglucose uptake at 100 uM preincubated for 4 hrs followed by 2-deoxyglucose measured after 20 mins by fluorescence-based enzymatic assay relative to control", "how_it_was_run": "as §1"}, "[3]": {"target": "Beta-2 adrenergic receptor (Rattus norvegicus) (UniProt P10608)", "experiment": "Agonist activity at beta2 adrenergic receptor in rat L6 cell lysate assessed as increase in intracellular 2-deoxyglucose uptake at 10 to 100 uM preincubated for 4 hrs followed by 2-deoxyglucose measured after 20 mins by fluorescence-based enzymatic assay relative to control", "how_it_was_run": "as §1"}, "[4]": {"target": "Beta-2 adrenergic receptor (Rattus norvegicus) (UniProt P10608)", "experiment": "Agonist activity at beta2 adrenergic receptor in rat L6 cell lysate assessed as increase in intracellular 2-deoxyglucose uptake at 0.1 to 100 uM preincubated for 4 hrs followed by 2-deoxyglucose measured after 20 mins by fluorescence-based enzymatic assay relative to higenamine", "how_it_was_run": "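Differentiated L6 rat myotubes (2% horse serum, 6–8 days post-confluence) serum-starved, then exposed to sample in serum-free DMEM for 4 h; insulin 100 nM as positive control. Rinsed with KRPH buffer (pH 7.4), given 1 mM 2-deoxyglucose for 20 min, washed thrice, lysed in 0.05 M NaOH; lysate 2-deoxyglucose measured enzymatically by fluorescence.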"}, "[5]": {"target": "Beta-2 adrenergic receptor (Rattus norvegicus, UniProt P10608)", "sequence (P10608 whole entry)": "as the sequence (P10608 whole entry, looked up) above", "experiment": "Agonist activity at beta2 adrenergic receptor in rat L6 cell lysate assessed as increase in intracellular 2-deoxyglucose uptake preincubated for 4 hrs followed by 2-deoxyglucose addition measured after 20 mins by fluorescence-based enzymatic assay relative to control", "how_it_was_run": "as §1"}, "[6]": {"target": "Beta-2 adrenergic receptor (Rattus norvegicus) (UniProt P10608)", "experiment": "Agonist activity at beta2 adrenergic receptor in rat L6 cell lysate assessed as increase in intracellular 2-deoxyglucose uptake at 0.1 to 100 uM preincubated for 4 hrs followed by 2-deoxyglucose measured after 20 mins by fluorescence-based enzymatic assay relative to control", "how_it_was_run": "as §1"}, "[7]": {"target": "Beta-2 adrenergic receptor (Rattus norvegicus) (UniProt P10608)", "experiment": "Agonist activity at beta2 adrenergic receptor in rat L6 cell lysate assessed as increase in intracellular 2-deoxyglucose uptake at more than 5 uM preincubated for 4 hrs followed by 2-deoxyglucose measured after 20 mins by fluorescence-based enzymatic assay relative to control", "how_it_was_run": "as §1"}}, "note": "Active and inactive are the calls of the source. The rule behind the calls is not given here."}
{"molecule": "COc1cc2c(cc1O)CCNC2Cc1ccc(O)cc1", "note": "(stereo unspecified)", "values": [{"measurement": "Activity", "setting": "[1]", "value": "Active"}, {"measurement": "fold change (FC)", "setting": "[2]", "value": 1.2}]}
{"molecule": "NC[C@H](O)c1ccc(O)c(O)c1", "values": [{"measurement": "Activity", "setting": "[3]", "value": "Active"}]}
{"molecule": "COc1cc2c(cc1O)C(Cc1ccc(O)cc1)NCC2", "note": "(stereo unspecified)", "values": [{"measurement": "fold change (FC)", "setting": "[1]", "value": 1.6}, {"measurement": "Activity", "setting": "[4]", "value": 40, "unit": "%"}]}
{"molecule": "CNC[C@H](O)c1ccc(O)c(O)c1", "values": [{"measurement": "Activity", "setting": "[3]", "value": "Active"}]}
{"molecule": "Oc1ccc(C[C@H]2NCCc3cc(O)c(O)cc32)cc1", "note": "[(+)-HIGENAMINE]", "values": [{"measurement": "EC50", "setting": "[5]", "value": 4500, "unit": "nM"}]}
{"molecule": "Oc1ccc(C[C@@H]2NCCc3cc(O)c(O)cc32)cc1", "note": "[(-)-HIGENAMINE]", "values": [{"measurement": "EC50", "setting": "[5]", "value": 600, "unit": "nM"}]}
{"molecule": "COc1cc2c(cc1OC)C(Cc1ccc(O)cc1)NCC2", "note": "(stereo unspecified)", "values": [{"measurement": "Activity", "setting": "[6]", "value": "Active"}]}
{"molecule": "Oc1ccc(CC2NCCc3cc(O)c(O)cc32)cc1", "note": "(stereo unspecified)", "values": [{"measurement": "fold change (FC)", "setting": "[7]", "value": "> 2"}, {"measurement": "Activity", "setting": "[3]", "value": "Active"}]}
{"molecule": "CN1CCc2cc(O)c(O)cc2C1Cc1ccc(O)cc1", "note": "(stereo unspecified)", "values": [{"measurement": "Activity", "setting": "[1]", "value": "Active"}, {"measurement": "fold change (FC)", "setting": "[2]", "value": 1.2}]}
{"molecule": "OC[C@H]1O[C@@H](Oc2ccc(C[C@@H]3NCCc4cc(O)c(O)cc43)cc2)[C@H](O)[C@@H](O)[C@@H]1O", "values": [{"measurement": "EC50", "setting": "[5]", "value": 1300, "unit": "nM"}]}
{"molecule": "OC[C@H]1O[C@@H](Oc2ccc(C[C@H]3NCCc4cc(O)c(O)cc43)cc2)[C@H](O)[C@@H](O)[C@@H]1O", "values": [{"measurement": "EC50", "setting": "[5]", "value": 9000, "unit": "nM"}]}
{"molecule": "COc1ccc(CC2NCCc3cc(O)c(O)cc32)cc1", "note": "(stereo unspecified)", "values": [{"measurement": "Activity", "setting": "[6]", "value": "Active"}]}
